Laboratory results: ChEMBL document CHEMBL1147968, “Novel lbeta-methylcarbapenems having cyclic sulfonamide moieties: synthesis and evaluation of in vitro antibacterial activity” (2007)

Key:
Enterococcus faecalis = test: Antibacterial activity against Enterococcus faecalis 2347 after 18 to 24 hrs by agar dilution method; assay type: functional
In short: (§1)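 MICs were determined by agar dilution on test agar. An overnight tryptosoy broth culture was diluted in the same broth to about 10⁶ cells/mL and spotted with an inoculating device onto agar containing serial twofold dilutions of compound. Plates were incubated at 37 °C for 18–20 h, and the MIC was the lowest concentration with no visible growth.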

Escherichia coli [1] = test: Antibacterial activity against Escherichia coli TEM after 18 to 24 hrs by agar dilution method; assay type: functional; in short: as §1
Serratia marcescens [2] = test: Antibacterial activity against Serratia marcescens 6093 after 18 to 24 hrs by agar dilution method; assay type: functional; in short: as §1
Pseudomonas aeruginosa [3] = test: Antibacterial activity against Pseudomonas aeruginosa 5455 after 18 to 24 hrs by agar dilution method; assay type: functional; in short: as §1
Bacillus subtilis = test: Antibacterial activity against Bacillus subtilis ATCC 6633 after 18 to 24 hrs by agar dilution method; assay type: functional; in short: as §1
Streptococcus agalactiae [4] = test: Antibacterial activity against Streptococcus agalactiae B after 18 to 24 hrs by agar dilution method; assay type: functional; in short: as §1
Haemophilus influenzae = test: Antibacterial activity against Haemophilus influenzae 1210 after 18 to 24 hrs by agar dilution method; assay type: functional; in short: as §1
Pseudomonas aeruginosa [5] = test: Antibacterial activity against Pseudomonas aeruginosa 77/2 after 18 to 24 hrs by agar dilution method; assay type: functional; in short: as §1
Trueperella pyogenes = test: Antibacterial activity against Corynebacterium pyogenes after 18 to 24 hrs by agar dilution method; assay type: functional; in short: as §1
Pseudomonas aeruginosa [6] = test: Antibacterial activity against Pseudomonas aeruginosa 880/2 after 18 to 24 hrs by agar dilution method; assay type: functional; in short: as §1
Pasteurella multocida = test: Antibacterial activity against Pasteurella multocida after 18 to 24 hrs by agar dilution method; assay type: functional; in short: as §1
Enterobacter cloacae [7] = test: Antibacterial activity against Enterobacter cloacae 34 after 18 to 24 hrs by agar dilution method; assay type: functional; in short: as §1
Salmonella paratyphi = test: Antibacterial activity against Salmonella paratyphi A after 18 to 24 hrs by agar dilution method; assay type: functional, Salmonella enterica subsp. enterica serovar Paratyphi A; details: Salmonella enterica
In short: (§2)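 Agar dilution on test agar with serial twofold dilutions of compound. Overnight tryptosoy broth cultures diluted in the same broth to about 10⁶ cells/mL, then applied with an inoculating device. Plates incubated at 37 °C for 18–20 h.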

Micrococcus luteus = test: Antibacterial activity against Micrococcus luteus ATCC 9341 after 18 to 24 hrs by agar dilution method; assay type: functional; in short: as §1
Salmonella typhi = test: Antibacterial activity against Salmonella typhi after 18 to 24 hrs by agar dilution method; assay type: functional, Salmonella enterica subsp. enterica serovar Typhi; details: Salmonella enterica; in short: as §2
Klebsiella pneumoniae [8] = test: Antibacterial activity against Klebsiella pneumoniae 477 after 18 to 24 hrs by agar dilution method; assay type: functional; in short: as §1
Enterobacter cloacae [9] = test: Antibacterial activity against Enterobacter cloacae after 18 to 24 hrs by agar dilution method; assay type: functional; in short: as §1
Klebsiella pneumoniae [10] = test: Antibacterial activity against Klebsiella pneumoniae 523 after 18 to 24 hrs by agar dilution method; assay type: functional; in short: as §1
[11] = test system: Corynebacterium diphtheriae; test: Antibacterial activity against Corynebacterium diphtheriae after 18 to 24 hrs by agar dilution method; assay type: functional; in short: as §1
Staphylococcus aureus [12] = test: Antibacterial activity against Staphylococcus aureus 209P after 18 to 24 hrs by agar dilution method; assay type: functional; in short: as §1
Proteus mirabilis [13] = test: Antibacterial activity against Proteus mirabilis 112/3 after 18 to 24 hrs by agar dilution method; assay type: functional; in short: as §1
Burkholderia cepacia = test: Antibacterial activity against Pseudomonas cepacia after 18 to 24 hrs by agar dilution method; assay type: functional; in short: as §1
Providencia rettgeri [14] = test: Antibacterial activity against Proteus rettgeri 937 after 18 to 24 hrs by agar dilution method; assay type: functional; in short: as §1
Acinetobacter baumannii = test: Antibacterial activity against Acinetobacter baumannii 2289 after 18 to 24 hrs by agar dilution method; assay type: functional; in short: as §1
Escherichia coli [15] = test: Antibacterial activity against Escherichia coli 0126 after 18 to 24 hrs by agar dilution method; assay type: functional; in short: as §1
[16] = Antibacterial activity against Salmonella give after 18 to 24 hrs by agar dilution method; assay type: functional, Salmonella enterica subsp. enterica serovar Give; details: Salmonella enterica; in short: as §1
[17] = Antibacterial activity against Salmonella oranienburg after 18 to 24 hrs by agar dilution method; assay type: functional, Salmonella enterica subsp. enterica serovar Oranienburg; details: Salmonella enterica; in short: as §1
Staphylococcus = test: Antibacterial activity against coagulase negative Staphylococcus after 18 to 24 hrs by agar dilution method; assay type: functional
In short: (§3)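 Agar dilution on test agar holding serial twofold dilutions of compound. Overnight tryptosoy broth cultures were diluted in the same broth to about 10⁶ cells/mL and spotted with an inoculating device. Plates were incubated at 37 °C for 18–20 h.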

Proteus mirabilis [18] = test: Antibacterial activity against Proteus mirabilis 174/3 after 18 to 24 hrs by agar dilution method; assay type: functional; in short: as §1
Escherichia coli [19] = test: Antibacterial activity against Escherichia coli 04 after 18 to 24 hrs by agar dilution method; assay type: functional; in short: as §1
Staphylococcus aureus [20] = test: Antibacterial activity against Staphylococcus aureus giorgio after 18 to 24 hrs by agar dilution method; assay type: functional; in short: as §1
Staphylococcus aureus [21] = test: Antibacterial activity against Staphylococcus aureus 503 after 18 to 24 hrs by agar dilution method; assay type: functional; in short: as §1
Escherichia coli [22] = test: Antibacterial activity against Escherichia coli 086 after 18 to 24 hrs by agar dilution method; assay type: functional; in short: as §1
Staphylococcus aureus [23] = test: Antibacterial activity against Staphylococcus aureus 1218 after 18 to 24 hrs by agar dilution method; assay type: functional; in short: as §1
Streptococcus agalactiae [24] = test: Antibacterial activity against Streptococcus agalactiae 32 after 18 to 24 hrs by agar dilution method; assay type: functional; in short: as §1
Serratia marcescens [25] = test: Antibacterial activity against Serratia marcescens 370 after 18 to 24 hrs by agar dilution method; assay type: functional; in short: as §1
Pseudomonas aeruginosa [26] = test: Antibacterial activity against Pseudomonas aeruginosa 110/2 after 18 to 24 hrs by agar dilution method; assay type: functional; in short: as §1
Enterobacter cloacae [27] = test: Antibacterial activity against Enterobacter cloacae 417 after 18 to 24 hrs by agar dilution method; assay type: functional; in short: as §1
Providencia rettgeri [28] = test: Antibacterial activity against Proteus rettgeri 936 after 18 to 24 hrs by agar dilution method; assay type: functional; in short: as §1
Enterococcus durans = test: Antibacterial activity against Streptococcus durans D after 18 to 24 hrs by agar dilution method; assay type: functional; in short: as §1
Escherichia coli [29] = test: Antibacterial activity against Escherichia coli 0114 after 18 to 24 hrs by agar dilution method; assay type: functional; in short: as §1
Serratia marcescens [30] = test: Antibacterial activity against Serratia marcescens 3349 after 18 to 24 hrs by agar dilution method; assay type: functional; in short: as §1
Proteus vulgaris = test: Antibacterial activity against Proteus vulgaris 868 after 18 to 24 hrs by agar dilution method; assay type: functional; in short: as §1
Escherichia coli [31] = test: Antibacterial activity against Escherichia coli V6311/65 after 18 to 24 hrs by agar dilution method; assay type: functional; in short: as §1
Serratia marcescens [32] = test: Antibacterial activity against Serratia marcescens 14273 after 18 to 24 hrs by agar dilution method; assay type: functional; in short: as §1
Pseudomonas aeruginosa [33] = test: Antibacterial activity against Pseudomonas aeruginosa 9027 after 18 to 24 hrs by agar dilution method; assay type: functional; in short: as §1
Enterococcus faecium = test: Antibacterial activity against Streptococcus faecium 77A after 18 to 24 hrs by agar dilution method; assay type: functional; in short: as §1
Priestia megaterium = test: Antibacterial activity against Bacillus megaterium after 18 to 24 hrs by agar dilution method; assay type: functional; in short: as §1
Salmonella = test: Antibacterial activity against Salmonella orion after 18 to 24 hrs by agar dilution method; assay type: functional; in short: as §1
Citrobacter freundii = test: Antibacterial activity against Citrobacter freundii 323 after 18 to 24 hrs by agar dilution method; assay type: functional; in short: as §1
Salmonella typhimurium = test: Antibacterial activity against Salmonella Typhimurium after 18 to 24 hrs by agar dilution method; assay type: functional, Salmonella enterica subsp. enterica serovar Typhimurium; details: Salmonella enterica; in short: as §1
Streptococcus pyogenes = test: Antibacterial activity against Streptococcus pyogenes 9889 after 18 to 24 hrs by agar dilution method; assay type: functional; in short: as §3
Streptococcus pneumoniae = test: Antibacterial activity against Streptococcus pneumoniae 0025 after 18 to 24 hrs by agar dilution method; assay type: functional; in short: as §1
Escherichia coli [34] = test: Antibacterial activity against Escherichia coli 1507 after 18 to 24 hrs by agar dilution method; assay type: functional; in short: as §1

Measured: MIC

C[C@@H](O)C1C(=O)N2C(C(=O)O)=C(S[C@@H]3CN[C@H](CN4CCCN(C)S4(=O)=O)C3)[C@H](C)C12 (some centres undefined)
0.05 µg/mL: Pasteurella multocida | Salmonella paratyphi | Klebsiella pneumoniae [8] | Staphylococcus aureus [20] | Escherichia coli [31] | Priestia megaterium
0.8 µg/mL: Pseudomonas aeruginosa [26]
1.6 µg/mL: Pseudomonas aeruginosa [5] | Pseudomonas aeruginosa [33]
0.4 µg/mL: Pseudomonas aeruginosa [6] | Burkholderia cepacia | Providencia rettgeri [14] | Providencia rettgeri [28] | Proteus vulgaris | Serratia marcescens [32]
0.025 µg/mL: Enterobacter cloacae [7] | Klebsiella pneumoniae [10] | Escherichia coli [19] | Citrobacter freundii
1.56 µg/mL: Pseudomonas aeruginosa [3]
< 0.01 µg/mL: Streptococcus agalactiae [24] | Enterococcus faecium | Streptococcus pyogenes
0.2 µg/mL: Serratia marcescens [2] | Proteus mirabilis [13] | Proteus mirabilis [18]
0.1 µg/mL: [16] | [17] | Serratia marcescens [25] | Enterococcus durans | Salmonella | Salmonella typhimurium
0.03 µg/mL: Bacillus subtilis | Salmonella typhi
0.01 µg/mL: Escherichia coli [1] | Trueperella pyogenes | Enterobacter cloacae [9] | [11] | Staphylococcus aureus [21] | Streptococcus pneumoniae
3.12 µg/mL: Enterococcus faecalis | Haemophilus influenzae | Acinetobacter baumannii
6.25 µg/mL: Staphylococcus aureus [23]
0.049 µg/mL: Staphylococcus | Serratia marcescens [30]
0.02 µg/mL: all other assays above
